Assay results as given in paper PMC4306506 (Journal of Medicinal Chemistry, 2014).
Positions of bridges follow the written chain, without caps; N, C: chain ends. Residues, ends and D or L forms follow the SMILES beside them.

What was measured:
[1] = Apparent solubility by absorbance at 280 nm; assay type: physicochemical; conditions: PBS pH 7.4, absorbance at 280 nm
How it was run: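 About 1 mg test peptide in 200 μL PBS pH 7.4; upper reportable limit 5 mg/mL. Vortexed 30 s, centrifuged 13000g for 5 min. Supernatant A280 converted to concentration by Beer–Lambert, using extinction coefficients from each peptide's Trp and Tyr count. Samples kept at 4 °C and re-read at 24 and 48 h. Mean and standard deviation of three readings per sample.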

complement C3 = complement C3 (Homo sapiens, UniProt P01024); assay: Complement inhibition across biochemical and functional assays; conditions: C3b ELISA, C5b-9 ELISA, hemolytic assay
[2] = phase II, NCT00473928 and NCT01157065; cited from earlier work

Chain of complement C3 (P01024 23-667 limits assumed): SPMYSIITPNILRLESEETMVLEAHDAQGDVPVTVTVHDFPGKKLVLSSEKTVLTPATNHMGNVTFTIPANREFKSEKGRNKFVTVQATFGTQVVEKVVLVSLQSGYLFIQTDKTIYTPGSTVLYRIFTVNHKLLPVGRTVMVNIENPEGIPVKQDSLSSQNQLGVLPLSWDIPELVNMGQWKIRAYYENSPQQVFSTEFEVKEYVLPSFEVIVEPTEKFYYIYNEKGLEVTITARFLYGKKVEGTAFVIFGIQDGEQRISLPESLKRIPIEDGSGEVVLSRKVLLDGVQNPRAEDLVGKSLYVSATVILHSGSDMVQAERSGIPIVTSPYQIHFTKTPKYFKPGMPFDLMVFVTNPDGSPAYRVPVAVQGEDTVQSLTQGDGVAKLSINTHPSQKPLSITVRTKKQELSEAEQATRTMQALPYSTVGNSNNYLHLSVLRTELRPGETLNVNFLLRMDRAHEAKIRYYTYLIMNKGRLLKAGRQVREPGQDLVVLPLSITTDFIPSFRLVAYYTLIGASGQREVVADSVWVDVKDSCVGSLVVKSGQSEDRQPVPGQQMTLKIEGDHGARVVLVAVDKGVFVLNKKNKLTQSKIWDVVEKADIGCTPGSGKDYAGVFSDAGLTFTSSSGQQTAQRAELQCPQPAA
Chain of complement C3 (P01024 672-1663 partner limits assumed): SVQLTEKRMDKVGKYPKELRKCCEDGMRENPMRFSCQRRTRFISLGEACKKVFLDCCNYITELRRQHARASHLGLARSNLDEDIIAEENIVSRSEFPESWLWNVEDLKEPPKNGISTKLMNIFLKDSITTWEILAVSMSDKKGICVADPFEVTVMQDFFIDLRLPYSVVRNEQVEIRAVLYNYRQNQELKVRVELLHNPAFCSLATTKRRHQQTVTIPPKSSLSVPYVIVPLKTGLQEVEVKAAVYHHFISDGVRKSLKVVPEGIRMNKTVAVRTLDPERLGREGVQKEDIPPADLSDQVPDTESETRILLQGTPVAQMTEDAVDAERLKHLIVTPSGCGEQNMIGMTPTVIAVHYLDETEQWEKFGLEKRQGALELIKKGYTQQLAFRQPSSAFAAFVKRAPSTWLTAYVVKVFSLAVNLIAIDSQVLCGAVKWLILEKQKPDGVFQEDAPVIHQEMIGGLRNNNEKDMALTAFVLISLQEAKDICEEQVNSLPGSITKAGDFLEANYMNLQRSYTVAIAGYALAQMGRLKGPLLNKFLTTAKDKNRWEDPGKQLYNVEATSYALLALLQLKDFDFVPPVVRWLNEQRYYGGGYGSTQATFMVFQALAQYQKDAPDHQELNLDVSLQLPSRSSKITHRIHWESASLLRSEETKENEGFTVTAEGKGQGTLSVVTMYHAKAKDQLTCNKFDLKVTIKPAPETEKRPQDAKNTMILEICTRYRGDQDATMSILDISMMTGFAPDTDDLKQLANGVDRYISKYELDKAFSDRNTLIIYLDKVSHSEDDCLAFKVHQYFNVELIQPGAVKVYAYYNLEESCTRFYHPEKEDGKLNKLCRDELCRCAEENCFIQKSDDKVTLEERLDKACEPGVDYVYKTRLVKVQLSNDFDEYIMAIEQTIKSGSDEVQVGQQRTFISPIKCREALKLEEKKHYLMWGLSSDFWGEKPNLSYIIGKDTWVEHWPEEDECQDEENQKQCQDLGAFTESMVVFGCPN

Row | Compound | Solubility, in words [1] | Complement inhibitory activity relative to controls, in words (complement C3) | Retinal thickness in AMD patients in comparison to ranibizumab [2]
1 | CC[C@H](C)[C@H](NC(C)=O)C(=O)N[C@H]1CSSC[C@@H](C(=O)N[C@H](C(N)=O)[C@@H](C)O)NC(=O)[C@H](CCCNC(=N)N)NC(=O)[C@H](Cc2c[nH]cn2)NC(=O)[C@@](C)(CC)NC(=O)CNC(=O)[C@H](Cc2c[nH]c3ccccc23)NC(=O)[C@H](CC(=O)O)NC(=O)[C@H](CCC(N)=O)NC(=O)[C@H](Cc2c[nH]c3ccccc23)NC(=O)[C@H](C(C)C)NC1=O [Peptide 3, Ac- ICV W QDWG{Rea}HRCT-NH2] | greatly improved aqueous solubility | inhibitory activity similar to meW4A9 | –
2 | CC(=O)N[C@@H](CC(N)=O)C(=O)N[C@@H](CCCNC(=N)N)C(=O)N[C@@H](CC(C)C)C(=O)N[C@H]1CSSC[C@@H](C(=O)N[C@H](C(N)=O)[C@@H](C)O)NC(=O)[C@H](CCCNC(=N)N)NC(=O)[C@H](Cc2c[nH]cn2)NC(=O)[C@H](C)NC(=O)CNC(=O)[C@H](Cc2c[nH]c3ccccc23)NC(=O)[C@H](CC(=O)O)NC(=O)[C@H](CCC(N)=O)NC(=O)[C@H](Cc2c[nH]c3ccccc23)NC(=O)[C@H](C(C)C)NC1=O [Peptide 8, Ac-NRLCV W QDWG A HRCT-NH2] (Ac-NRLCVWQDWGAHRCT-NH2; disulfide 4-14) | greatly improved aqueous solubility | inhibitory activity similar to meW4A9 | –
3 | CC[C@H](C)[C@H](NC(C)=O)C(=O)N[C@H]1CSSC[C@@H](C(=O)N[C@H](C(N)=O)[C@@H](C)O)NC(=O)[C@H](CCCNC(=N)N)NC(=O)[C@H](Cc2c[nH]cn2)NC(=O)[C@H](C)NC(=O)CNC(=O)[C@H](Cc2c[nH]c3ccccc23)NC(=O)[C@H](CC(=O)O)NC(=O)[C@H](CCC(N)=O)NC(=O)[C@H](Cc2cn(C)c3ccccc23)NC(=O)[C@H](C(C)C)NC1=O [meW4A9, Ac- ICV{meW}QDWG A HRCT-NH2] | – | – | did not yield reduced retinal thickness
4 | CC[C@H](C)[C@H](NC(=O)[C@H](CO)NC(=O)[C@H](CCCNC(=N)N)NC(C)=O)C(=O)N[C@H]1CSSC[C@@H](C(=O)N[C@H](C(N)=O)[C@@H](C)O)NC(=O)[C@H](CCCNC(=N)N)NC(=O)[C@H](Cc2c[nH]cn2)NC(=O)[C@H](C)NC(=O)CNC(=O)[C@H](Cc2c[nH]c3ccccc23)NC(=O)[C@H](CC(=O)O)NC(=O)[C@H](CCC(N)=O)NC(=O)[C@H](Cc2c[nH]c3ccccc23)NC(=O)[C@H](C(C)C)NC1=O [Peptide 9, Ac-RSICV W QDWG A HRCT-NH2] | greatly improved aqueous solubility | inhibitory activity similar to meW4A9 | –
5 | CC[C@H](C)[C@H](NC(C)=O)C(=O)N[C@H]1CSSC[C@@H](C(=O)N[C@H](C(N)=O)[C@@H](C)O)NC(=O)[C@H](CCCNC(=N)N)NC(=O)[C@H](Cc2c[nH]cn2)NC(=O)[C@](C)(CC)NC(=O)CNC(=O)[C@H](Cc2c[nH]c3ccccc23)NC(=O)[C@H](CC(=O)O)NC(=O)[C@H](CCC(N)=O)NC(=O)[C@H](Cc2c[nH]c3ccccc23)NC(=O)[C@H](C(C)C)NC1=O [Peptide 5, Ac- ICV W QDWG{Sea}HRCT-NH2] | greatly improved aqueous solubility | inhibitory activity similar to meW4A9 | –
6 | C=CC[C@@]1(C)NC(=O)CNC(=O)[C@H](Cc2c[nH]c3ccccc23)NC(=O)[C@H](CC(=O)O)NC(=O)[C@H](CCC(N)=O)NC(=O)[C@H](Cc2c[nH]c3ccccc23)NC(=O)[C@H](C(C)C)NC(=O)[C@@H](NC(=O)[C@@H](NC(C)=O)[C@@H](C)CC)CSSC[C@@H](C(=O)N[C@H](C(N)=O)[C@@H](C)O)NC(=O)[C@H](CCCNC(=N)N)NC(=O)[C@H](Cc2c[nH]cn2)NC1=O [Peptide 4, Ac- ICV W QDWG{Aal}HRCT-NH2] | greatly improved aqueous solubility | inhibitory activity similar to meW4A9 | –
7 | CC(=O)N[C@@H](CC(N)=O)C(=O)N[C@@H](CC(N)=O)C(=O)N[C@@H](CC(C)C)C(=O)N[C@H]1CSSC[C@@H](C(=O)N[C@H](C(N)=O)[C@@H](C)O)NC(=O)[C@H](CCCNC(=N)N)NC(=O)[C@H](Cc2c[nH]cn2)NC(=O)[C@H](C)NC(=O)CNC(=O)[C@H](Cc2c[nH]c3ccccc23)NC(=O)[C@H](CC(=O)O)NC(=O)[C@H](CCC(N)=O)NC(=O)[C@H](Cc2c[nH]c3ccccc23)NC(=O)[C@H](C(C)C)NC1=O [Peptide 7, Ac-NNLCV W QDWG A HRCT-NH2] (Ac-NNLCVWQDWGAHRCT-NH2; disulfide 4-14) | greatly improved aqueous solubility | inhibitory activity similar to meW4A9 | –
